EP2 antag = blocks the human prostaglandin E2 receptor EP2; C6 glioma cells expressing human EP2, cAMP TR-FRET; cells stimulated with saturating PGE2; P43116; inhibition, % at 25 µM; 0.52% of 260,000 active;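 active means percent inhibition above 40 after rounding to a whole number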;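 further: rat C6 glioma host cells with rolipram phosphodiesterase inhibitor present; the protocol text gives 20 µM as final concentration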
Target sequence (P43116 whole entry, looked up): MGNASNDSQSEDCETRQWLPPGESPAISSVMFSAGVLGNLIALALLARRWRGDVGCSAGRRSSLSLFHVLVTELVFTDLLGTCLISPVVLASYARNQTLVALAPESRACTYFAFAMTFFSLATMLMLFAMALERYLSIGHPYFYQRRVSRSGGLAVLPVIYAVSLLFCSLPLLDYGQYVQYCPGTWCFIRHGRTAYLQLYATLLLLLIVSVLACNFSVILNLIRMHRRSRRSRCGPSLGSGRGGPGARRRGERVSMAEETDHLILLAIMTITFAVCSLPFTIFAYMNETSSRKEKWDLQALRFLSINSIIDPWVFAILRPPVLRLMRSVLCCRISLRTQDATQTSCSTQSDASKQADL
b-catenin transl = beta-catenin nuclear translocation modulation. HeLa beta-catenin nuclear translocation, immunofluorescence imaging. nuclear translocation activity, % at 5 µM. 0.3% of 190,000 active. AID 1665;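 active means nuclear translocation activity above 50% at 5 µM, with a well cell count of 50 or more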;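 further: per-cell ratio of nuclear to cytoplasmic median beta-catenin stain intensity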
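System: HeLa cells, endogenous beta-catenin; compound dosing: 5 µM primary single dose, 0.1% DMSO, 0.02–20 µM confirmation series; incubation: 24 h compound exposure at 37°C, 5% CO2; signal: beta-catenin immunofluorescence imaging with DAPI; evaluation: % activation, nuclear-to-cytoplasmic median beta-catenin signal ratio per cell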
TbHK1 inh = blocks Trypanosoma brucei hexokinase 1 activity. recombinant TbHK1, G6PDH-coupled NADH A340. inhibition, % at 10 µM. 0.11% of 220,000 active. AID 1430;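 active means inhibition of 50% or more in the single-dose primary screen; inactive means inhibition below 50%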
MT stabilizer = microtubule stabilization, imaging screen; HeLa tubulin immunostaining HCS, 24 h; share of cells brighter than vehicle mean+2SD; 0.83% of 200,000 active; % tubulin-high responders, % at 10 µM;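 active means plate Z-score above 3 for both tubulin-high and condensed-nucleus cell shares, with cell loss under 80%, at 10 µM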;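 further: anti alpha tubulin signal scored within the nucleus-defined area of each cell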
EP2 modulator = EP2 receptor (human) modulation; P43116; EP2-expressing cells, cAMP HTRF FRET, PGE2 co-stimulation; induction, % at 25 µM; 0.83% of 260,000 active; AID 940;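 active means compounds whose cAMP rise, as percent of the full-agonist control response, exceeds 60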;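 further: rat C6 glioma line stably carrying human EP2 under a CMV promoter; the protocol text gives 20 µM as final concentration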
Efa HMGR inh = inhibitors of class II HMG-CoA reductase from Enterococcus faecalis; 0.41% of 190,000 active; AID 1066; inhibition, % at 10 µM; purified E. faecalis HMGR, NADPH absorbance 340 nm kinetic;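 active means inhibition above a set limit, the median over all tested compounds plus 3 SD, cut at about 9.5% in these data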;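 further: enzyme runs in reverse so mevalonate oxidation gives rising NADPH absorbance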
EP2 confirm = human EP2 receptor cAMP induction, negative in counter-screens. C6 glioma EP2 cells, cAMP HTRF induction; plus low (about EC15) PGE2 agonist. calls only at 20 µM (by protocol). shares compounds with EP2 modulator. AID 1080. 47% of 1,300 active;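 active means cAMP induction above 50% in the main assay while under 30% in all four parallel counter assays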;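 further: rat C6 glioma cells stably expressing human EP2 receptor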
Hits are given with their value; - = inactive; . = no result shown; + = active, no number; ! = not active in a repeat. Shown are actives, neighbours in structure and some others; about 2.4% of the full set was active somewhere.

SMILES	EP2 antag	b-catenin transl	TbHK1 inh	MT stabilizer	EP2 modulator	Efa HMGR inh	EP2 confirm
CCOC(=O)c1sc(Nc2ccccc2)nc1C	-	.	-	-	-	-	.
Cc1ccc(N(CC(=O)N/N=C/c2ccc(OC3CSC3)cc2)S(=O)(=O)c2ccccc2)cc1	-	-	-	-	76	-	+
Cc1ccc(N(C(=O)c2csnn2)C(C(=O)NC(C)(C)C)c2ccccn2)c(C)c1 (stereo not given)	-	.	.	.	-	.	.
COc1cccc(CN2CCN(C(=O)c3cnn4cccnc34)[C@@H](C)C2)c1	.	.	.	.	-	.	.
Clc1ccc(COn2c(-c3ccccc3)nc3ccccc32)cc1	-	-	-	-	67	-	-
CCC(=O)N1CCN(c2ccc(NC(=O)c3cccc(Cl)c3Cl)cc2)CC1	-	.	.	.	-	.	.
COc1cc2c(cc1CCNS(=O)(=O)c1ccc3c(c1)CCC(=O)N3)CCC2	-	.	.	.	-	.	.
CNC(=O)c1cc2c(=O)n3cc(C)ccc3nc2n(C(C)C)c1=N	-	-	-	-	73!	-	-
CC1CCN(C(=O)COc2ccc(S(=O)(=O)NC(C)c3ccccc3)cc2)CC1 (stereo not given)	-	.	.	.	-	.	.
CC(=O)Nc1ccc(C(=O)CSc2nnc3c4c5c(sc4nc(C)n23)CCCC5)cc1	-	.	.	.	-	.	.
Fc1ccc(Oc2nc(-c3ccccc3)nnc2C(F)(F)F)cc1	-	-	-	-	68.7	-	+
Cc1sc(NC(=O)c2ccccc2F)c(CN2CCCCC2C)c1C (stereo not given)	-	-	-	-	79	-	+
O=C(C1=C[C@H](c2ccccc2)C[C@H](OCc2ccc(CO)cc2)O1)N1CCN(Cc2ccccc2)CC1	-	-	-	-	-	-	.
Cc1ccc(CN(CCCn2ccnc2)Cc2ccccc2O)s1	-	.	.	.	-	.	.
COCCn1c(SCC(=O)Nc2ccc(N(C)C)cc2)nnc1C(C)C	-	.	.	.	-	.	.
Cc1cc(Oc2ccccc2F)nc(NCc2ccccc2)n1	.	-	-	-	66	-	+
O=c1[nH]c2ccc(Br)cc2c(-c2ccccc2)c1N1CCOCC1	.	-	-	-	77.7	-	-
COc1ccc(-c2c(C(C)=O)c(C)nc3sc4c(c23)NC(c2ccccc2)NC4=O)cc1 (stereo not given)	-	-	-	-	70	-	-
CCOC(=O)C1=C(N)OC(C)=C(C#N)C1c1ccco1 (stereo not given)	-	-	-	-	-	-	-
CCC(=O)Nc1nnc(SCC(=O)Nc2ccccc2F)s1	-	.	.	.	-	.	.
COc1cc(C(=O)Nc2nnc(Cc3cccc(F)c3)s2)c2ccccc2n1	-	.	.	.	-	.	.
COCCNC(=O)c1cn(C[C@H]2CCCN(C(=O)c3ccco3)C2)nn1	-	.	.	.	-	.	.
O=C(O)c1cccc(NN=C2c3ccccc3-c3ccccc32)c1	-	-	-	-	75.3	-	-
Cc1cc(Oc2ccccc2)nc(NCc2ccccc2)n1	-	-	-	-	66	-	+
Cc1ccc(C(=O)NCCCNC(=O)c2ccc(C)nc2)cn1	-	.	.	.	-	.	.
SMILES	EP2 antag	b-catenin transl	TbHK1 inh	MT stabilizer	EP2 modulator	Efa HMGR inh	EP2 confirm
CCOc1cccc(CNc2ccc(O)cc2)c1OCc1ccc(Cl)cc1Cl	.	-	-	-	-	-	.
Nc1c(C(=O)NCc2ccco2)c2nc3ccccc3nc2n1CCc1ccccc1	-	-	-	-	68	-	-
Nc1cccc(OCc2nc(N)nc(N)c2-c2ccc(Cl)cc2)c1	-	.	.	.	-	.	-
CCc1nc(N2CCCCC2)c2oc3ccccc3c2n1	-	-	-	-	76.3	-	-
C/C(=N\O)C(=O)OC1CC(C)CCC1C(C)C (stereo not given)	-	-	-	-	-	-	+
Cc1cccc(NC(=O)CSc2ncnc3c2oc2ccccc23)c1	-	.	-	-	71.3	-	-
COc1cccc2[nH]c3c(N4CCCC(C)C4)ncnc3c12 (stereo not given)	-	-	-	-	93.8	-	+
CCOC(=O)c1c(NC(=O)CSc2nnnn2-c2ccccc2)sc2c1CCC(C)C2 (stereo not given)	-	-	-	-	-	-	.
CCn1c(=O)oc2cc(S(=O)(=O)NCC(O)COc3ccc(C)cc3)ccc21 (stereo not given)	-	.	.	.	-	.	.
O=S(=O)(NC1CCCCC1)c1ccc(S(=O)(=O)N2CCc3ccccc32)cc1	-	.	.	.	-	.	.
CCOc1ccc(OCC)c(NC(=O)CSc2nc3ccc(OC)cc3cc2C#N)c1	-	.	.	.	-	.	.
O=C1CCCc2ccccc2N1Cc1ccccc1	-	-	-	-	-	-	.
CN1C(C(=O)Nc2ccccn2)=C(O)c2ccccc2S1(=O)=O	-	-	-	-	-	-	.
Cc1ccc(S(=O)(=O)n2c(N)nc3ccccc32)cc1	-	.	.	.	-	.	.
O=C(Nc1ccccc1)c1ccc(-c2ccc(Br)cc2)o1	-	.	-	-	-	-	.
CN(C)c1nc(N2CCOCC2)nc(N(c2ccccc2)c2ccccc2)n1	-	-	-	-	66	-	-
Cc1nn(CC(=O)N2CCN(c3ccccc3F)CC2)c(=O)c2cc3sccc3n12	.	.	.	.	-	.	.
O=C(c1ccccc1O)N1N=C(c2ccccc2)CC1(O)C(F)(F)F (stereo not given)	-	-	-	-	78	-	-
CCn1c2ccccc2c2cc(NC(=O)c3ccc(Br)o3)ccc21	-	.	-	-	-	-	.
Cc1ccc2cc(CN(Cc3ccc(F)cc3)C(=O)c3ccco3)c(=O)[nH]c2c1	-	.	.	.	-	.	.
Clc1cccc(Cl)c1CSc1cc2c(nn1)-c1ccccc1CC2	-	-	-	-	-	-	.
Cc1onc(-c2ccccc2)c1C(=O)N(Cc1ccco1)Cc1cccs1	-	-	-	-	98	-	+
Cc1ccc(C(=O)NC(=S)NNS(=O)(=O)c2ccc(C)cc2)cc1	-	-	-	-	-	-	.
CC/C(=C\C1CCCCC1)C(NP(=O)(c1ccccc1)c1ccccc1)c1ccccc1 (stereo not given)	-	-	-	-	70.5	-	+
Cc1noc2ncnc(Sc3c(Cl)cccc3Cl)c12	-	.	-	-	66	-	-
CCC1Oc2ccccc2N(CC(=O)NCCc2ccc(OC)c(OC)c2)C1=O (stereo not given)	-	-	-	-	-	-	.
C[C@H](Cn1nnc2ccccc21)NC(=O)CN1CCCC1=O	-	.	.	.	-	.	.
C=CCOc1ccccc1CNc1ccccc1C	-	-	-	-	81	-	+
CCn1c(N2CCC(C(=O)NCc3ccccc3OC)CC2)nc2ccccc21	.	.	.	.	-	.	.
CCOC(=O)/C(N=Nc1c(Br)cc(Br)cc1Br)=C(\C)O	-	-	-	-	68.3	-	-

Screening data as filed in PubChem.
